Tests used:
Format in all cases: cell-based
[1] = target: Sodium-dependent serotonin transporter (Homo sapiens, UniProt P31645); assay: In vitro displacement of [3H]paroxetine from human serotonin transporter expressed in HEK293 cells
[2] = target: Sodium-dependent dopamine transporter (Homo sapiens, UniProt Q01959); assay: In vitro displacement of [3H]GBR-12935 from human dopamine transporter expressed in HEK293 cells
Method in brief: (§1)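 Competitive binding using cloned human transporters expressed in HEK-293 cells. NET was labelled with [³H]nisoxetine and DAT with [³H]GBR12935, following a previously published procedure.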

[3] = target: Sodium-dependent noradrenaline transporter (Homo sapiens, UniProt P23975); assay: In vitro displacement of [3H]nisoxetine from human norepinephrine transporter expressed in HEK293 cells; method in brief: as §1
Sequence of Sodium-dependent noradrenaline transporter (P23975 whole entry): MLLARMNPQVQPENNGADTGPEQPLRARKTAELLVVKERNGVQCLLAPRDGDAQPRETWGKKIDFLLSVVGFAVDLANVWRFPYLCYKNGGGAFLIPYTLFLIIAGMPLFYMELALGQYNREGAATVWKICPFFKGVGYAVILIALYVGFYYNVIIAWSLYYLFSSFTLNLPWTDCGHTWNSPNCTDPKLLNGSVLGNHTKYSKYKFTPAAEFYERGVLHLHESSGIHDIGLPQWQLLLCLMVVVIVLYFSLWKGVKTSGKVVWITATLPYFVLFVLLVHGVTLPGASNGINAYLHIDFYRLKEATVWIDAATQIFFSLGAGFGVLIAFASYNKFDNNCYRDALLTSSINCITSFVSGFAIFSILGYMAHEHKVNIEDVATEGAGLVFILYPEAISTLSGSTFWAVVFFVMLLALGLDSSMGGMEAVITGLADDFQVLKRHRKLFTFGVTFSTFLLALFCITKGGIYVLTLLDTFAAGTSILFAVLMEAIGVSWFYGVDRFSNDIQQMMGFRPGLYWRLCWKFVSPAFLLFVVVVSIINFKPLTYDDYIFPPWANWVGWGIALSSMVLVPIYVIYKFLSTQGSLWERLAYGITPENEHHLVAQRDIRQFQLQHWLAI

Sequence of Sodium-dependent serotonin transporter (P31645 whole entry): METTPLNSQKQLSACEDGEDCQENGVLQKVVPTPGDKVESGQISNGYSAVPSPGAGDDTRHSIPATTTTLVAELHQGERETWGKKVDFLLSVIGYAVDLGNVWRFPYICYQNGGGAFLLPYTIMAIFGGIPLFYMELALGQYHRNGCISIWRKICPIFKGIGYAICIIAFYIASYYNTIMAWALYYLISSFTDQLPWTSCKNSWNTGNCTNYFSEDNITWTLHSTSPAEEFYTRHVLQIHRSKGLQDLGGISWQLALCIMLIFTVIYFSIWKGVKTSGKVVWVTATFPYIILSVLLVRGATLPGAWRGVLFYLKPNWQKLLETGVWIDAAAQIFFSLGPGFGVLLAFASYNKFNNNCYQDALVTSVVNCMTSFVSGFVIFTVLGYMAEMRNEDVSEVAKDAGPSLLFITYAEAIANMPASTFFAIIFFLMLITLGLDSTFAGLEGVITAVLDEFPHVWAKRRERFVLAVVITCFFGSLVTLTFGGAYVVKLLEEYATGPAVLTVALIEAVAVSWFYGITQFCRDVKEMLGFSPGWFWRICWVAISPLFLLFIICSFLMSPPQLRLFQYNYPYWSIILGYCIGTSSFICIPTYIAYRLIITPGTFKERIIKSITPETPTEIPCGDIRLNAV
Sequence of Sodium-dependent dopamine transporter (Q01959 whole entry): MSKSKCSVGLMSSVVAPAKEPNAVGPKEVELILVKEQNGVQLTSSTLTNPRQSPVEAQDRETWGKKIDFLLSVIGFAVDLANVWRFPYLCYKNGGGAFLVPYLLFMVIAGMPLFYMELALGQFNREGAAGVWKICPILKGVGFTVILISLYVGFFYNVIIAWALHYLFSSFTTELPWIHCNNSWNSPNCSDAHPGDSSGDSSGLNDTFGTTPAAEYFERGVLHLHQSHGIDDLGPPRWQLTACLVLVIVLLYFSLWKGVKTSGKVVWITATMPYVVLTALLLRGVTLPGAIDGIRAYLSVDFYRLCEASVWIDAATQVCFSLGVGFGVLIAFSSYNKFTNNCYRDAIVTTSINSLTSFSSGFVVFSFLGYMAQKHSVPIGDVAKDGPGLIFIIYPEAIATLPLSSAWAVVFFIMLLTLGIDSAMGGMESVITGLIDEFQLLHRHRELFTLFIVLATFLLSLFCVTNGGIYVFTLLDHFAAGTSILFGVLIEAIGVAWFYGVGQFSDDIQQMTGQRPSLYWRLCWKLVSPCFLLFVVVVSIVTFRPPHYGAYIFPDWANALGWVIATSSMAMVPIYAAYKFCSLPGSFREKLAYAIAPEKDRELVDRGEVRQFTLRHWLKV

Compound: Cc1ccc(Sc2ccccc2CN(C)C)c(N)c1
- Ki [1]: 1.19 nM

Compound: Cc1cc(N)c(Sc2ccccc2CN(C)C)cc1F
- Ki [2]: > 10 µM
- Ki [1]: 179 nM
- Ki [3]: 7.04 µM

— ChEMBL document CHEMBL1145212, “Fluorinated diaryl sulfides as serotonin transporter ligands: synthesis, structure-activity relationship study, and in vivo evaluation of fluorine-18-labeled compounds as PET imaging agents” (J Med Chem, 2005)
